Assays:
LoVo = test: Inhibitory concentration was evaluated against colorectal tumar cell line LoVo; format: functional, cell-based; conditions: Homo sapiens
How it was run: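 Cells were exposed to compound in microtitre plates for 1 h, washed, then grown a further 3 days at 37 °C. They were fixed with TCA, and adherent cellular protein was measured by SRB staining. IC50 is the concentration giving 50% growth inhibition.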

[1] = Half life period was reported; format: ADME
Bacteria [2] = test: Catalytic rate constant for bacterial Carboxypeptidase
How it was run: (§1)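 CPG2 kinetics adapted from the methotrexate CPG2 method. Prodrug and drug spectra were scanned from 200 to 350 nm, and the wavelength of maximal absorbance difference from glutamate release was chosen. Initial rates of prodrug conversion were measured at 1-100 µM prodrug with 0.05-1 Unit CPG2 to give Km and Vmax. kcat was Vmax divided by the amount of CPG2.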

Bacteria [3] = test: Michaelis-Menten constant for bacterial Carboxypeptidase; how it was run: as §1

SMILES | IC50 (LoVo) | half-life [1] | k cat (Bacteria [2]) | Km (Bacteria [3])
CS(=O)(=O)OCCN(CCCl)c1ccc(C(=O)O)cc1 | 80 µM | – | – | –
O=C(O)CC[C@H](NC(=O)Cc1ccc(N(CCCl)CCCl)cc1)C(=O)O | > 500 µM | 33 min | 15 s⁻¹ | 16 µM
O=C(O)CC[C@H](NC(=O)Oc1ccc(N(CCCl)CCCl)cc1)C(=O)O | 200 µM | 31 min | 49 s⁻¹ | 1 µM
O=C(O)CC[C@H](NC(=O)Sc1ccc(N(CCCl)CCCl)cc1)C(=O)O | 100 µM | 32.2 min | 4 s⁻¹ | 50 µM
O=C(O)CC[C@H](NC(=O)c1ccc(N(CCCl)CCCl)cc1)C(=O)O | > 500 µM | 660 min | 700 s⁻¹ | 3.4 µM
O=C(O)CC[C@H](NC(=O)Nc1ccc(N(CCCl)CCCl)cc1)C(=O)O | 200 µM | 16.9 min | 7.5 s⁻¹ | 3 µM
CS(=O)(=O)OCCN(CCCl)c1ccc(C(=O)N[C@@H](CCC(=O)O)C(=O)O)cc1 | > 500 µM | 46 min | 583 s⁻¹ | 3.4 µM

— ChEMBL document CHEMBL1129511 (J Med Chem, 1996)
